Measured values reported in ChEMBL document CHEMBL1146504, “Resveratrol derivatives and their role as potassium channels modulators” (J Nat Prod, 2004).
Calls of active or inactive are those of the source. The rule behind the calls is not given here.

Key:
Assay type in all cases: cell-based
F11 [1] = assay: Blockade of delayed rectifier potassium channel in mouse rat hybrid F11 cells at 90 uM by whole-cell patch clamp technique
Procedure, shortened: (§1)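 F11 cells (mouse neuroblastoma N18TG-2 × rat DRG) grown in DMEM with 4.5 g/L glucose and 10% FCS at 37 °C, 5% CO2, and plated about 24 h before recording. Whole-cell clamp with compensated capacitance and series resistance. Pipette: K-aspartate 130 mM, EGTA 10 mM, MgATP 1 mM, pCa 7. Cells perfused with low-K physiologic solution; step to 60 mV from −60 mV holding; TEA-isolated current. Drug applied by perfusion, DMSO 1:2000 final.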

F11 [2] = assay: Blockade of inward rectifier potassium channel in mouse rat hybrid F11 cells at 45 uM by whole-cell patch clamp technique
F11 [3] = assay: Blockade of delayed rectifier potassium channel in mouse rat hybrid F11 cells at 45 uM by whole-cell patch clamp technique; procedure, shortened: as §1
F11 [4] = assay: Blockade of sodium channel in mouse rat hybrid F11 cells by whole-cell patch clamp technique
Procedure, shortened: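 F11 cells (mouse neuroblastoma N18TG-2 × rat DRG hybrid) grown in DMEM with 4.5 g/L glucose and 10% FCS at 37 °C, 5% CO2. Cells were plated and incubated about 24 h before whole-cell recording. Pipette solution was K-aspartate based at pCa 7 with 1 mM MgATP. Compounds came from 300 mM DMSO stocks, with DMSO at 1:2000 final, and were delivered by local perfusion. Capacitance and series resistance were compensated 85–95%.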

F11 [5] = assay: Blockade of inward rectifier potassium channel in mouse rat hybrid F11 cells at 36 uM by whole-cell patch clamp technique
F11 [6] = assay: Blockade of delayed rectifier potassium channel in mouse rat hybrid F11 cells at 36 uM by whole-cell patch clamp technique; procedure, shortened: as §1

Structure (SMILES)	Activity (F11 [1])	further results
Oc1ccc(CCc2cc(O)cc(OCc3ccccc3)c2)cc1	89%	–
CC(C)=CCc1c(O)cc(CCc2ccc(O)cc2)cc1O	–	Activity (F11 [2]): 50.1%; Activity (F11 [3]): 74%
Oc1cc(O)cc(CCc2ccc(OCc3ccccc3)cc2)c1	89%	–
COc1ccc(CCc2cc(O)cc(O)c2)cc1	89.4%	Activity (F11 [4]): Active
COc1cc(O)cc(CCc2ccc(O)cc2)c1	69%	–
Oc1ccc(CCc2cc(O)cc(O)c2)cc1	52%	–
c1ccc(COc2ccc(CCc3cc(OCc4ccccc4)cc(OCc4ccccc4)c3)cc2)cc1	57%	–
Oc1ccc(/C=C/c2cc(O)cc(O)c2)cc1	42.9%	–
Oc1cc(CCc2ccc(OCc3ccccc3)cc2)cc(OCc2ccccc2)c1	50%	–
COc1ccc(CCc2cc(OC)cc(OC)c2)cc1	38.6%	–
CC(C)=CCOc1cc(O)cc(CCc2ccc(O)cc2)c1	–	Activity (F11 [5]): 53.7%; Activity (F11 [6]): 55.5%
COc1ccc(/C=C\c2cc(O)cc(O)c2)cc1	70.4%	Activity (F11 [4]): Active
